According to PubChem BioAssay:
Activity calls are given as the source filed them.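 Rule for the calls, unless noted: active = visually confirmed hit in the image check and inhibition above 20%; inconclusive = visually confirmed hit but inhibition not above 20%; inactive = no visual hit in the image check.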

Columns and labels:
[1] = inhibitors of TNFa-induced NFkB p65 translocation, primary screen, imaging, HUVEC, MLSMR starter and 10KST1 sets (AID 438;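 active = inhibition above 20% together with a positive visual image hit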;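 note: compound added about 3h40 before a 20 min TNFalpha stimulation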;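 for inhibition: signal is the nuclear over cytoplasmic p65 intensity ratio per well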); settings: HUVEC TNFa-induced p65 nuclear translocation; cell count: measured here: nuclei count (cytotoxicity indicator), at 2.08 µM; inhibition: at 2 µM, stronger effect = higher value, 0% TNFa-plus-vehicle, 100% no-TNFa wells
[2] = reduction of polyQ htt aggregates in cells – imaging, exon1htt(103Q)mCFP cells, high-content imaging, primary screen (AID 483;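 active = visual image review flags a hit and inhibition of aggregation exceeds 20%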;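 note: compound exposure lasted 3 days before fixation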;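 for nuclei count: percent of the per-plate median nuclei count of sample wells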); settings: exon1htt(103Q)mCFP cell line, aggregate imaging, at 2 µM; inhibition of aggregation: stronger effect = higher value; nuclei count: measured here: cell count, toxicity
[3] = endothelial E-selectin expression blockers – imaging, HUVEC, immunofluorescence, MLSMR starter and 10KST1 sets, primary screen (AID 487); settings: HUVEC TNFalpha-induced E-selectin immunofluorescence imaging, at 2 µM; inhibition: stronger effect = higher value; nuclei count: measured here: cell number, toxicity;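 for inhibition: signal is fraction of cell area covered by stained E-selectin grains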;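 for nuclei count: 100% = median nuclei count of all wells on the same plate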
[4] = molecular target: Voltage-gated potassium channel subunit beta-2 (Rattus norvegicus) (UniProt P62483); assay: inhibitors of rat Kvbeta2 reductase activity – biochemical, NADPH fluorescence, primary screen (AID 622;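 active = fluorescence slope higher than the sample average by over 3 SD, cut at about -0.22 in these data, passing the limit was not always enough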;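 note: slope of raw intensity against log time taken from 70 to 1610 s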); settings: recombinant KvBeta, 4-cyanobenzaldehyde reduction, at 10 µM, stronger effect = higher value
Voltage-gated potassium channel subunit beta-2 (Rattus norvegicus), sequence (P62483 whole entry, looked up): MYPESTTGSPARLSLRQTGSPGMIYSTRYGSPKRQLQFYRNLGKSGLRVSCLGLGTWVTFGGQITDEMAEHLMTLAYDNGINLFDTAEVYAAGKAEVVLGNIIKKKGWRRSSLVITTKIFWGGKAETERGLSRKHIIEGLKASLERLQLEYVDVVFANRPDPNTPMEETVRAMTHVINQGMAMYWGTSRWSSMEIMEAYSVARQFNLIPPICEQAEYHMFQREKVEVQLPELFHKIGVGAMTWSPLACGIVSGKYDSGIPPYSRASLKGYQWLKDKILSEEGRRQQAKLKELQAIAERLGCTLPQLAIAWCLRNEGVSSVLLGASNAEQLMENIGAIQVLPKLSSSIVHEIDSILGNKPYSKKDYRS

[5] = molecular target: Voltage-gated potassium channel subunit beta-2 (Rattus norvegicus) (UniProt P62483); assay: enhancers of rat Kvbeta2 NADPH turnover – biochemical, NADPH fluorescence, primary screen (AID 623;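 active = NADPH fluorescence slope more negative than the mean of all samples by about 3 SD, 99.7% confidence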;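 note: fluorescence intensity change per second fitted from 20 to 320 s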); settings: Recombinant KvBeta, NADPH fluorescence decrease slope, 10 min; at 10 µM; stronger effect = lower value
[6] = molecular target: Muscarinic acetylcholine receptor M4 (Homo sapiens) (UniProt P08173); assay: M4-linked GIRK flux change, two-sided – cell-based, HEK293 M4/GIRK, thallium flux, BTC-AM, M4 allosteric agonist project, primary screen (AID 625;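 active = fluorescence slope after compound addition differing from the mean of all tested samples at 99.7% confidence, mostly higher but some lower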;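 note: thallium influx through GIRK channels coupled to M4 in HEK293 cells with BTC-AM dye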); settings: at 10 µM, actives lie on both sides
Muscarinic acetylcholine receptor M4 (Homo sapiens), sequence (P08173 whole entry, looked up): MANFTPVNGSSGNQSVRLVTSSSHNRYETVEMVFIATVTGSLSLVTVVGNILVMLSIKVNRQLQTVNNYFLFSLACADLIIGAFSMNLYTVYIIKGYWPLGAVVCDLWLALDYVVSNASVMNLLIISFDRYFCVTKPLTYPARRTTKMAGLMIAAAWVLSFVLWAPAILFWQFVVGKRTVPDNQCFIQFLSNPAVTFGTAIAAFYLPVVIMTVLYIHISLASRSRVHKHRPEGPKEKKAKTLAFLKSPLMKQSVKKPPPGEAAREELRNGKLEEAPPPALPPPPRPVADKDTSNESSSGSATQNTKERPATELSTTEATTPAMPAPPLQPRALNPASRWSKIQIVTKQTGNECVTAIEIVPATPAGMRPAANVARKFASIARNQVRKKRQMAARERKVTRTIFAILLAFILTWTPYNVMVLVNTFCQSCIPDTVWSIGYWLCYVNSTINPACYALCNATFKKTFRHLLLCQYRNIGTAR
Procedure, shortened: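 assay system = HEK293 cells with M4 receptor and GIRK channels | medium = pH 7.3 thallium assay buffer | doses = 10 µM final, single point | timing = cells overnight at 37 °C, BTC-AM loading 1 h, reads 2 min total | signal = BTC-AM fluorescence, 1 Hz kinetic reads | read-out = post-addition slope, 15–24 s, of baseline-normalized fluorescence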

[7] = blockers of RIG-like receptor reporter activation – cell-based, Sendai virus stimulus, luciferase, 10K MLSCN set, TLR/RLR signaling modifier project, primary screen (AID 602276;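 active = inhibition at or above 50% at 10 µM; inactive = inhibition below 50%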;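 note: firefly luciferase from ISG56 promoter only with Renilla not read in this screen; 0% = Sendai virus plus DMSO and 100% = medium plus DMSO without virus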); settings: HEK293 RL24 IRF3 luciferase reporter, at 10 µM, stronger effect = higher value
[8] = TLR3 IRF3 reporter activation blockers – cell-based, poly I:C stimulus, luciferase, 10K MLSCN set, primary screen (AID 602277;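 active = inhibition of the reporter signal at or above 50%; inactive = inhibition below 50%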); settings: HEK293-TLR3 RL24 IRF3 luciferase reporter, at 10 µM, stronger effect = higher value

| Structure (SMILES) | cell count [1] | inhibition [1] | inhibition of aggregation [2] | nuclei count [2] | inhibition [3] | nuclei count [3] | fluorescence slope [4] | NADPH fluorescence slope [5] | fluorescence slope [6] | inhibition [7] | inhibition [8] |
| --- | --- | --- | --- | --- | --- | --- | --- | --- | --- | --- | --- |
| Cc1ccc2nc(CSc3nnc(-c4ccco4)n3-c3ccccc3)cc(=O)n2c1 | 509 | -7.8% (inactive) | -2% (inactive) | 115% | -175% (inactive) | 201% | -0.567 (inactive) | -1.2e-06 (inactive) | 0.00636 (inactive) | -11% (inactive) | -20% (inactive) |
| CCOC(=O)c1[nH]c(C)c(C(=O)Nc2cc(OC)ccc2OC)c1C | 671 | -5.9% (inactive) | -3.7% (inactive) | 2.5% | -153% (inactive) | 111% | -0.415 (inactive) | 4.7e-05 (inactive) | 0.00644 (inactive) | 30.4% (inactive) | 51.4% (active) |
| Cc1nc2ccccc2c(=O)n1NC(=O)c1ccc(F)cc1Cl | 302 | 5% (inactive) | 9.2% (inactive) | 87.5% | 21.5% (inactive) | 70.3% | -0.483 (inactive) | -2.3e-05 (inactive) | 0.00433 (inactive) | 10.8% (inactive) | 8.86% (inactive) |
| Cc1cc(O)c(C2(C(F)(F)F)NCCNC2=O)cc1C (centres undefined) | 560 | 4.7% (inactive) | 24.3% (inactive) | 84.5% | 63.7% (inactive) | 63.2% | -0.576 (inactive) | 1e-05 (inactive) | 0.00721 (inactive) | 17.6% (inactive) | 29.3% (inactive) |
| CCCCOc1ccc(NC(=O)Cn2c(=O)ccc3c(C)cc(C)nc32)cc1 | 400 | 5.6% (inactive) | 11.8% (inactive) | 88.5% | -342% (inactive) | 149% | -0.565 (inactive) | 8.6e-06 (inactive) | 0.0062 (inactive) | 15.2% (inactive) | 20.7% (inactive) |
| COc1ccccc1C1c2c(oc3ccc(Cl)cc3c2=O)C(=O)N1c1cc(C)on1 (centres undefined) | 345 | -5% (inactive) | 2.2% (inactive) | 103% | -13.8% (inactive) | 112% | -0.555 (inactive) | 2.1e-05 (inactive) | 0.0044 (inactive) | 24.8% (inactive) | 16.8% (inactive) |
| COCCn1c(NCc2ccc(C)cc2)nc2c1c(=O)[nH]c(=O)n2C | 848 | 6.8% (inactive) | 29.4% (inactive) | 91.9% | 9.9% (inactive) | 110% | -0.543 (inactive) | -2.1e-05 (inactive) | 0.00577 (inactive) | 7.9% (inactive) | 13.3% (inactive) |
| COc1ccc(-c2ccc(-c3nnc(-c4ccncc4)o3)cc2)cc1 | 379 | -7.7% (inactive) | 5.3% (inactive) | 103% | -76.9% (inactive) | 99.2% | -0.501 (inactive) | -3.5e-05 (inactive) | 0.00505 (inactive) | -14.4% (inactive) | -28.2% (inactive) |
| O=C(CCCn1c(=O)c2sccc2n(CC(=O)NCc2ccco2)c1=O)NCc1ccco1 | 263 | 2.8% (inactive) | -6.2% (inactive) | 98.5% | -49.2% (inactive) | 117% | -0.567 (inactive) | -5.7e-05 (inactive) | 0.00613 (inactive) | 13.9% (inactive) | 15% (inactive) |
| Brc1ccc(-c2nnc3sc(CN4CCC5(CC4)OCCO5)cn23)cc1 | 414 | 3.2% (inactive) | -6.9% (inactive) | 112% | -185% (inactive) | 130% | -0.57 (inactive) | -1.2e-05 (inactive) | 0.00615 (inactive) | 11.1% (inactive) | 14% (inactive) |
| CCOc1ccc(C(=O)N(CN2CCCC2=O)c2ccc(C)cc2)cc1 | 385 | -1.4% (inactive) | -14.5% (inactive) | 118% | 14.5% (inactive) | 84% | -0.53 (inactive) | -5.9e-05 (inactive) | 0.0056 (inactive) | -0.0171% (inactive) | -43.9% (inactive) |
| Cc1cc(NC(=O)Cn2cnc3c2c(=O)n(C)c(=O)n3C)n(-c2ccccc2)n1 | 580 | -38.9% (inactive) | 1.1% (inactive) | 99.2% | 22.7% (inactive) | 68.4% | -0.33 (inactive) | -8.3e-05 (inactive) | 0.00675 (inactive) | 13.4% (inactive) | 17% (inactive) |
| CC(C)CCn1c(SCC#N)nc2c(sc3ccccc32)c1=O | 718 | -3.6% (inactive) | 0.6% (inactive) | 117% | -60.1% (inactive) | 119% | -0.485 (inactive) | -2.4e-05 (inactive) | 0.00662 (inactive) | 6.8% (inactive) | 14.8% (inactive) |
| Cn1cccc1C(=O)NC(=O)CSc1nnc(C2CC2)n1-c1ccccc1 | 670 | -2% (inactive) | -30.7% (inactive) | 93.6% | 27.3% (inactive) | 62.6% | -0.589 (inactive) | 4.6e-06 (inactive) | 0.00691 (inactive) | 26.6% (inactive) | 9.42% (inactive) |
